Values after ≈ are worked out from the molar mass of the structure shown.
What was measured:
[1] = molecular target: T1, Human immunodeficiency virus type 1 protease (Human immunodeficiency virus 1, UniProt Q72874); experiment: Inhibitory activity against HIV protease in peptide cleavage assay
Summary of the method: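 HIV-1 protease peptide-substrate cleavage assay. Inhibitor dissolved in DMSO and added to the enzyme mixture at the required concentrations. Extent of substrate cleavage determined by HPLC. IC50 calculated from cleavage extent.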

[2] = molecular target: T1, Human immunodeficiency virus type 1 protease; experiment: Inhibitory activity against HIV Protease in peptide cleavage assay
Summary of the method: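 HIV-1 protease substrate cleavage assay. Inhibitor was dissolved in DMSO and added to the enzyme mixture at the required concentrations. Substrate cleavage was measured by HPLC, and IC50 was calculated from the extent of cleavage.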

H9 = experiment: Ability to inhibit HIV-1 infection in H9 human T-lymphoid cells; type: functional; conditions: read-out: MIC100
Summary of the method: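 HIV-1 spread in culture of H9 human T-lymphoid cells, tested at concentrations up to 12 μM. Value reported as MIC100, the minimum concentration giving 100% inhibition of viral spread.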

Structure (SMILES)	IC50 [1]	IC50 [2]	MIC (H9)
CCC(C)[C@H](NC(=O)[C@H](Cc1ccccc1)C[C@H](O)[C@H](Cc1ccccc1)NC(=O)OC(C)(C)C)C(=O)NCC(O)CO (some centres undefined)	0.15 nM	–	–
CC(C)C[C@H](NC(=O)[C@H](Cc1ccccc1)C[C@H](O)[C@H](Cc1ccccc1)NC(=O)OC(C)(C)C)C(N)=O	–	10 nM	–
CC(C)(C)OC(=O)N[C@@H](Cc1ccccc1)[C@@H](O)C[C@@H](Cc1ccccc1)C(=O)NCC(N)=O	–	550 nM	–
CNCCNC(=O)[C@@H](NC(=O)[C@H](Cc1ccccc1)C[C@H](O)[C@H](Cc1ccccc1)NC(=O)OC(C)(C)C)C(C)C	1.73 nM	–	–
CC(C)[C@H](NC(=O)[C@H](Cc1ccccc1)C[C@H](O)[C@H](Cc1ccccc1)NC(=O)OC(C)(C)C)C(=O)NCCCN(C)C	–	3.4 nM	–
CC(C)C[C@H](NC(=O)[C@H](Cc1ccccc1)C[C@H](O)[C@H](Cc1ccccc1)NC(=O)OC(C)(C)C)C(=O)NCCCN(C)C	23 nM	–	–
CC(C)[C@H](NC(=O)[C@H](Cc1ccccc1)C[C@H](O)[C@H](Cc1ccccc1)NC(=O)OC(C)(C)C)C(=O)NCc1ccncc1	0.62 nM	–	0.4 µM (≈ 0.241 µg/mL)
CC(C)[C@H](NC(=O)[C@H](Cc1ccccc1)C[C@H](O)[C@H](Cc1ccccc1)NC(=O)OC(C)(C)C)C(=O)NCc1ccccn1	0.75 nM	–	–
CC(C)[C@H](NC(=O)[C@H](Cc1ccccc1)C[C@H](O)[C@H](Cc1ccccc1)NC(=O)OC(C)(C)C)C(=O)NCCN	0.46 nM	–	–
CC(C)(C)OC(=O)N[C@@H](Cc1ccccc1)[C@@H](O)C[C@@H](Cc1ccccc1)C(=O)N[C@H](C(N)=O)C1CCCCC1	–	5.2 nM	–
CC(C)C[C@H](NC(=O)[C@H](Cc1ccccc1)C[C@H](O)[C@H](Cc1ccccc1)NC(=O)OC(C)(C)C)C(=O)NCCO	2.1 nM	–	3 µM (≈ 1.71 µg/mL)
CCC(C)[C@H](NC(=O)[C@H](Cc1ccccc1)C[C@H](O)[C@H](Cc1ccccc1)NC(=O)OC(C)(C)C)C(=O)NCc1ncc[nH]1 (some centres undefined)	0.88 nM	–	–
CC(C)[C@H](NC(=O)[C@H](Cc1ccccc1)C[C@H](O)[C@H](Cc1ccccc1)NC(=O)OC(C)(C)C)C(=O)NCCO	0.44 nM	–	–
CC(C)(C)OC(=O)N[C@@H](Cc1ccccc1)[C@@H](O)C[C@@H](Cc1ccccc1)C(=O)N[C@H](C(N)=O)c1ccccc1	–	0.9 nM	1.5 µM (≈ 0.819 µg/mL)
CC(C)C[C@H](NC(=O)[C@H](Cc1ccccc1)C[C@H](O)[C@H](Cc1ccccc1)NC(=O)OC(C)(C)C)C(=O)NCc1ccccc1	–	1.4 nM	3 µM (≈ 1.85 µg/mL)
CC(C)(C)OC(=O)N[C@@H](Cc1ccccc1)[C@@H](O)C[C@@H](Cc1ccccc1)C(=O)N[C@@H](Cc1ccccc1)C(N)=O	–	29 nM	–
CC[C@H](C)[C@H](NC(=O)[C@H](Cc1ccccc1)C[C@H](O)[C@H](Cc1ccccc1)NC(=O)OC(C)(C)C)C(=O)NC(=O)C(N)Cc1ccccc1 (some centres undefined)	–	0.25 nM	–
CCC(C)[C@H](NC(=O)[C@H](Cc1ccccc1)C[C@H](O)[C@H](Cc1ccccc1)NC(=O)OC(C)(C)C)C(=O)NCCCN(C)C (some centres undefined)	7.9 nM	–	–
CCN(CC)CC(O)CNC(=O)[C@@H](NC(=O)[C@H](Cc1ccccc1)C[C@H](O)[C@H](Cc1ccccc1)NC(=O)OC(C)(C)C)C(C)C (some centres undefined)	6.3 nM	–	–
CCC(C)[C@H](NC(=O)[C@H](Cc1ccccc1)C[C@H](O)[C@H](Cc1ccccc1)NC(=O)OC(C)(C)C)C(=O)NCCO (some centres undefined)	0.46 nM	–	0.4 µM (≈ 0.228 µg/mL)
CC(C)C[C@@H](NC(=O)[C@H](Cc1ccccc1)C[C@H](O)[C@H](Cc1ccccc1)NC(=O)OC(C)(C)C)C(N)=O	–	3100 nM	–
CC(C)(C)OC(=O)N[C@@H](Cc1ccccc1)[C@@H](O)C[C@@H](Cc1ccccc1)C(=O)N[C@@H](Cc1ncc[nH]1)C(N)=O	770 nM	–	–

Structure (SMILES)	IC50 [1]	IC50 [2]	MIC (H9)
CC(C)[C@H](NC(=O)[C@H](Cc1ccccc1)C[C@H](O)[C@H](Cc1ccccc1)NC(=O)OC(C)(C)C)C(=O)NCCCN1CCOCC1	2.9 nM	–	–
CC(C)C[C@H](NC(=O)[C@H](Cc1ccccc1)C[C@H](O)[C@H](Cc1ccccc1)NC(=O)OC(C)(C)C)C(=O)NC(CO)Cc1ccccc1 (some centres undefined)	1.5 nM	–	–
CCC(C)[C@H](NC(=O)[C@H](Cc1ccccc1)C[C@H](O)[C@H](Cc1ccccc1)NC(=O)OC(C)(C)C)C(=O)NCc1ccccn1 (some centres undefined)	1.3 nM	–	0.78 µM (≈ 0.481 µg/mL)
CC(C)(C)OC(=O)N[C@@H](Cc1ccccc1)[C@@H](O)C[C@@H](Cc1ccccc1)C(=O)N[C@H](C(=O)NCc1nc2ccccc2[nH]1)c1ccccc1	0.07 nM	–	–
CC(C)C[C@H](NC(=O)[C@H](Cc1ccccc1)C[C@H](O)[C@H](Cc1ccccc1)NC(=O)OC(C)(C)C)C(=O)NCCc1ccccc1	15 nM	–	–
CCC(C)[C@H](NC(=O)[C@H](Cc1ccccc1)C[C@H](O)[C@H](Cc1ccccc1)NC(=O)OC(C)(C)C)C(N)=O (some centres undefined)	–	2.7 nM	3 µM (≈ 1.58 µg/mL)
CC(C)(C)OC(=O)N[C@@H](Cc1ccccc1)[C@@H](O)C[C@@H](Cc1ccccc1)C(=O)N[C@@H](CO)C(N)=O	–	606 nM	–
CC[C@H](C)[C@H](NC(=O)[C@H](Cc1ccccc1)C[C@H](O)[C@H](Cc1ccccc1)NC(=O)OC(C)(C)C)C(=O)NCc1nc2ccccc2[nH]1	0.06 nM	–	0.2 µM (≈ 0.131 µg/mL)
CC(C)[C@H](NC(=O)[C@H](Cc1ccccc1)C[C@H](O)[C@H](Cc1ccccc1)NC(=O)OC(C)(C)C)C(=O)NCc1nc2ccccc2[nH]1	0.2 nM	–	–
CC(C)(C)OC(=O)N[C@@H](Cc1ccccc1)[C@@H](O)C[C@@H](Cc1ccccc1)C(=O)N[C@@H](Cc1cc2ccccc2[nH]1)C(N)=O	60 nM	–	–
CC(C)[C@H](NC(=O)[C@H](Cc1ccccc1)C[C@H](O)[C@H](Cc1ccccc1)NC(=O)OC(C)(C)C)C(=O)NCC(O)CN1CCOCC1 (some centres undefined)	0.88 nM	–	–
CC(C)[C@H](NC(=O)[C@H](Cc1ccccc1)C[C@H](O)[C@H](Cc1ccccc1)NC(=O)OC(C)(C)C)C(=O)NCC(O)CO (some centres undefined)	0.05 nM	–	1.5 µM (≈ 0.879 µg/mL)
CCC(C)[C@H](NC(=O)[C@H](Cc1ccccc1)C[C@H](O)[C@H](Cc1ccccc1)NC(=O)OC(C)(C)C)C(=O)NCCN(C)C (some centres undefined)	7.1 nM	–	–
CC(C)(C)OC(=O)N[C@@H](Cc1ccccc1)[C@@H](O)C[C@@H](Cc1ccccc1)C(=O)N[C@@H](CC1CCCCC1)C(N)=O	–	64 nM	–
CC(C)[C@H](NC(=O)[C@H](Cc1ccccc1)C[C@H](O)[C@H](Cc1ccccc1)NC(=O)OC(C)(C)C)C(=O)NCc1ccccc1	0.24 nM	–	–
CCC(C)[C@H](NC(=O)[C@H](Cc1ccccc1)C[C@H](O)[C@H](Cc1ccccc1)NC(=O)OC(C)(C)C)C(=O)NCc1ccccc1 (some centres undefined)	–	0.71 nM	1.5 µM (≈ 0.924 µg/mL)
CC(C)(C)OC(=O)N[C@@H](Cc1ccccc1)[C@@H](O)C[C@@H](Cc1ccccc1)C(=O)N[C@H](C(=O)NCc1ccccc1)c1ccccc1	5.8 nM	–	–
CC(C)[C@H](NC(=O)[C@H](Cc1ccccc1)C[C@H](O)[C@H](Cc1ccccc1)NC(=O)OC(C)(C)C)C(=O)NCc1cccnc1	0.69 nM	–	–
CC(C)[C@H](NC(=O)[C@H](Cc1ccccc1)C[C@H](O)[C@H](Cc1ccccc1)NC(=O)OC(C)(C)C)C(N)=O	–	1.1 nM	–
C[C@H](NC(=O)[C@H](Cc1ccccc1)C[C@H](O)[C@H](Cc1ccccc1)NC(=O)OC(C)(C)C)C(N)=O	–	7 nM	6 µM (≈ 2.9 µg/mL)
CN(C)CCCNC(=O)[C@@H](NC(=O)[C@H](Cc1ccccc1)C[C@H](O)[C@H](Cc1ccccc1)NC(=O)OC(C)(C)C)c1ccccc1	26 nM	–	–

Reference: ChEMBL document CHEMBL1125211, “Design and synthesis of HIV protease inhibitors. Variations of the carboxy terminus of the HIV protease inhibitor L-682,679” (J Med Chem, 1991)
